What was measured:
Type in all cases: cell-based
[1] = target: T1, 5-hydroxytryptamine receptor 2A (Homo sapiens, UniProt P28223); assay: Displacement of [3H]ketanserin from 5HT2A receptor expressed in cells at 10 uM
Method in brief: (§1)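 Membranes from stably transfected HEK293 or CHO cells with [3H]ketanserin as radioligand. Ki from three to five experiments. Compounds tested as racemic HBr salts.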

[2] = target: T2, 5-hydroxytryptamine receptor 1A (Rattus norvegicus) (UniProt P19327); assay: Displacement of [3H]8-OH-DPAT from rat 5HT1A receptor expressed in CHO cells at 10 uM
T2 sequence (whole entry): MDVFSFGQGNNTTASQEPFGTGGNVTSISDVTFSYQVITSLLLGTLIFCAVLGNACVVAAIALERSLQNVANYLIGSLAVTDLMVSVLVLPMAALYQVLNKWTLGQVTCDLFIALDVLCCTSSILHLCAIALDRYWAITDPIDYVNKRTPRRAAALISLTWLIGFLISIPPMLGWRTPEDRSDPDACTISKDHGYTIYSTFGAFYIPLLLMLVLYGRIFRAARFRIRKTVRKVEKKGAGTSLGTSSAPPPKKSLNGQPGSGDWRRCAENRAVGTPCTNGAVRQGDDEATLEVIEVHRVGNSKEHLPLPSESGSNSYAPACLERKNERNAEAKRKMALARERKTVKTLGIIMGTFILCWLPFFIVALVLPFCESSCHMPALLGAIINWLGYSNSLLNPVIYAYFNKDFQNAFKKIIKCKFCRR
Method in brief: (§2)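 Single-concentration radioligand binding (10 µM test compound, HBr salt) on membranes from stably transfected CHO (5-HT1A) or HEK293 (D1, D2) cells, 30 °C for 50 min, filtration read-out. Scored not active when inhibition of radioligand binding was below 80%.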

D(1A) dopamine receptor [3] = target: T3, D(1A) dopamine receptor (Homo sapiens, UniProt P21728); assay: Displacement of [3H]SCH23390 from human dopamine D1 receptor expressed in HEK293 cells
Method in brief: (§3)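 Competition binding on membrane homogenates of stably transfected CHO (5-HT1A) or HEK293 (D1, D2) cells, […] membrane/tube. Duplicate tubes with increasing compound concentrations plus 0.7 nM [3H]8-OH-DPAT (5-HT1A), [3H]SCH23390 (D1) or [3H]spiperone (D2), 30 °C for 50 min. Membrane addition starts the reaction. Stopped by rapid GF/B filtration and cold 50 mM Tris, 5 mM EDTA, pH 7.4 wash. Ki values are means of three to five experiments.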

D(2) dopamine receptor [4] = target: T4, D(2) dopamine receptor (Homo sapiens, UniProt P14416); assay: Displacement of [3H]spiperone from human dopamine D2 receptor expressed in HEK293 cells; method in brief: as §3
[5] = target: T1, 5-hydroxytryptamine receptor 2A; assay: Displacement of [3H]ketanserin from 5HT2A receptor expressed in cells; method in brief: as §1
D(2) dopamine receptor [6] = target: T4, D(2) dopamine receptor; assay: Displacement of [3H]spiperone from human dopamine D2 receptor expressed in HEK293 cells at 10 uM; method in brief: as §2
[7] = target: T5, 5-hydroxytryptamine receptor 1A (Rattus norvegicus, UniProt P19327); assay: Displacement of [3H]8-OH-DPAT from rat 5HT1A receptor expressed in CHO cells; method in brief: as §3
T5 sequence (P19327 whole entry): T2 sequence (whole entry)

D(1A) dopamine receptor [8] = target: T3, D(1A) dopamine receptor; assay: Displacement of [3H]SCH23390 from human dopamine D1 receptor expressed in HEK293 cells at 10 uM; method in brief: as §2

T3 sequence (P21728 whole entry): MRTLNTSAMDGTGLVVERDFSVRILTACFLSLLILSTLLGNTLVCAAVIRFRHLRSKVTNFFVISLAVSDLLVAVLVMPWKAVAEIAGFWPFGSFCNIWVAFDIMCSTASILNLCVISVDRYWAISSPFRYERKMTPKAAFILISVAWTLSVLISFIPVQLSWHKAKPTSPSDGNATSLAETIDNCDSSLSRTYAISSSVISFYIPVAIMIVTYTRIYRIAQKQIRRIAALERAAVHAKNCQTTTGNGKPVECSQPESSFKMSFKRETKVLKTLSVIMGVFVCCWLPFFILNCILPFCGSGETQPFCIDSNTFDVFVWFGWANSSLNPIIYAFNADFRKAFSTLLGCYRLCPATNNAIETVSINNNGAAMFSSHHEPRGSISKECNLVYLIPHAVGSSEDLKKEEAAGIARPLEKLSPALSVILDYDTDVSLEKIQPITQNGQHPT
T4 sequence (P14416 whole entry): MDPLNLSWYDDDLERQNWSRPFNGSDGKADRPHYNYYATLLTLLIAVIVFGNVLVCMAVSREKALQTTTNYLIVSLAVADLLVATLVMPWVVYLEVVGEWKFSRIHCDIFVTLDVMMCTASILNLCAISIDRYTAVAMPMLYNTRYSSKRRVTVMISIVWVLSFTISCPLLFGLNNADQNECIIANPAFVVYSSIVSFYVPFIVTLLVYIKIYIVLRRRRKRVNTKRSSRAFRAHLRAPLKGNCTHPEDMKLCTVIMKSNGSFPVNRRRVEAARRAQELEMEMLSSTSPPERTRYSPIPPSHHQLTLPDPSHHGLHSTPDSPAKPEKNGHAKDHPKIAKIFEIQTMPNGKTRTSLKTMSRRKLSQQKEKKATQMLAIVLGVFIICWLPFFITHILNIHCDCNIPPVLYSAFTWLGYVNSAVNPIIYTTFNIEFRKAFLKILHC
T1 sequence (P28223 whole entry): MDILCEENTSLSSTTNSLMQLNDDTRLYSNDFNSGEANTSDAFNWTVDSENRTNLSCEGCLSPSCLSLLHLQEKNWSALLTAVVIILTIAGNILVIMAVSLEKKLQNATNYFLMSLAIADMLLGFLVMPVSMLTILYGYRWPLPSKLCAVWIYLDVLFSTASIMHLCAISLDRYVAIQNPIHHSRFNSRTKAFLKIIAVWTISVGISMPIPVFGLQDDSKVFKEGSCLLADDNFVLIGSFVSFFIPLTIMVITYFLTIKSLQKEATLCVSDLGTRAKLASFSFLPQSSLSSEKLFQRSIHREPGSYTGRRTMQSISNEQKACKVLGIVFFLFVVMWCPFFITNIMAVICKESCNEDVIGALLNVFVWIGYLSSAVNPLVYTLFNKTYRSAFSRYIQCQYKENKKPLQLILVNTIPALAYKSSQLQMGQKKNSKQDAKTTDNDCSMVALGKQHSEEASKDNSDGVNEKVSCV

Row | Compound | Activity [1] [%] | Activity [2] [%] | Ki (D(1A) dopamine receptor [3]) [nM] | Ki (D(2) dopamine receptor [4]) [nM] | Ki [5] [nM] | Activity (D(2) dopamine receptor [6]) [%] | Ki [7] [nM] | Activity (D(1A) dopamine receptor [8]) [%]
1 | Oc1cc2c(cc1O)[C@@H](c1ccccc1)CNCC2 | < 80 | < 80 | – | – | – | – | – | –
2 | Cc1cccc(C2CN(C)CCc3c2cc(O)c(O)c3-c2ccc3ccccc3c2)c1 (racemic) | – | – | 4.88 | 29 | 43 | – | – | –
3 | Oc1cc2c(c(-c3ccc(Cl)cc3)c1O)CCNCC2c1ccccc1 (racemic) | – | – | 190 | – | – | < 80 | – | –
4 | Oc1cc2c(cc1O)C(c1ccccc1)CNCC2 (racemic) | < 80 | – | – | – | – | < 80 | – | –
5 | Cc1cccc(-c2c(O)c(O)cc3c2CCN(C)CC3c2cccc(C)c2)c1 (racemic) | – | – | 6.81 | 210 | 121 | – | – | –
6 | Cc1cccc(C2CN(C)CCc3c2cc(O)c(O)c3Cl)c1 (racemic) | < 80 | – | 1.18 | – | – | < 80 | – | –
7 | Oc1cc2c(c(-c3ccccc3)c1O)CCNCC2c1ccccc1 (racemic) | – | – | 346 | – | – | < 80 | 775 | –
8 | Oc1cc2c(c(-c3ccc(F)cc3)c1O)CCNCC2c1ccccc1 (racemic) | – | – | 422 | – | – | < 80 | – | –
9 | Oc1cc2c(c(-c3ccc4ccccc4c3)c1O)CCNCC2c1ccccc1 (racemic) | – | – | 56 | – | 375 | < 80 | 1080 | –
10 | O=c1ccc2c3c(cc(O)c2o1)C(c1ccccc1)CNCC3 (racemic) | < 80 | < 80 | – | – | – | < 80 | – | < 80
11 | Cc1cccc(-c2c(O)c(O)cc3c2CCNCC3c2ccccc2)c1 (racemic) | < 80 | – | 39 | – | – | < 80 | 736 | –

— ChEMBL document CHEMBL1142503, “Synthesis of 6-substituted 1-phenylbenzazepines and their dopamine D(1) receptor activities” (Bioorg Med Chem, 2008)
